Reference: ChEMBL document CHEMBL3797175, “Discovery of 6-(difluoro(6-(4-fluorophenyl)-[1,2,4]triazolo[4,3-b][1,2,4]triazin-3-yl)methyl)quinoline as a highly potent and selective c-Met inhibitor” (Eur J Med Chem, 2016)
pIC50: −log10 of the molar value. The source made the active and inactive calls. The calls are words filed in the database; no cut-off is given here.

What was measured:
[1] = Selectivity ratio of IC50 for human SNU16 cells to IC50 for human EBC1 cells; assay type: ADME, cell-based; conditions: snu-16
[2] = system: EBC-1; assay: Antitumor activity against human EBC1 cells xenografted in po dosed athymic nude mouse assessed as tumor growth inhibition administered bid for 21 days measured twice a week during compound dosing; assay type: functional, organism-based
Method in brief: (§1)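 Nude mice bearing s.c. tumours. Cells were first grown s.c. to 700–800 mm³, then 1.5 mm³ fragments were transplanted s.c. into the right flank. Mice were randomised at 100–200 mm³ (n=6 treated, n=12 vehicle) and dosed orally twice daily for 21 days. Caliper measurement twice weekly; TV = length×width²/2. TGI taken on the final day versus vehicle; Student's t test.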

[3] = Antitumor activity against human MKN45 cells xenografted in athymic nude mouse assessed as tumor growth inhibition at 12.5 mg/kg, po bid for 21 days measured twice a week during compound dosing relative to control; assay type: functional; conditions: MKN-45, po, 504 h, read-out: TGI; method in brief: as §1
[4] = target: Proto-oncogene tyrosine-protein kinase Src (Homo sapiens) (UniProt P12931); assay: Inhibition of recombinant c-Src (unknown origin) using poly (Glu, Tyr) 4:1 as substrate at 1000 nM incubated for 60 mins by ELISA relative to control
Proto-oncogene tyrosine-protein kinase Src (Homo sapiens), sequence (P12931 2-536 limits assumed): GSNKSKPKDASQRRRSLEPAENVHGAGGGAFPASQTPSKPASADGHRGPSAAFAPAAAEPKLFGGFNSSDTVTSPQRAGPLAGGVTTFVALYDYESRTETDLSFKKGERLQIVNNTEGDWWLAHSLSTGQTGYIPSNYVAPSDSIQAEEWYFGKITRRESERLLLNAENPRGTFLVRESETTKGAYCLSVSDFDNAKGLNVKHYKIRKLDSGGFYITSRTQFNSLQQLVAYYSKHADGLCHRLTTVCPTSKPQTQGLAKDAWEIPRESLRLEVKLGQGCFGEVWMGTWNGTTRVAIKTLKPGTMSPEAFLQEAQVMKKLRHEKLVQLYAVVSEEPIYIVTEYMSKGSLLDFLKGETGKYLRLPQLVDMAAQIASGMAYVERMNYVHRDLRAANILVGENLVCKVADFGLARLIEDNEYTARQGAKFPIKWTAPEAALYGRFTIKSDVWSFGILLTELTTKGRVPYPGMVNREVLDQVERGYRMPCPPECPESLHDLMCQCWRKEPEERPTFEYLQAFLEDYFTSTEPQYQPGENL
Method in brief: (§2)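 Recombinant tyrosine kinases assayed on wells precoated with poly(Glu,Tyr)4:1 (20 µg/mL). ATP 10 µmol/L in HEPES pH 7.4 buffer with MgCl2, MnCl2, Na3VO4 and DTT; compound in 1% DMSO, 1% DMSO as control. Reaction 60 min at 37 °C. Phosphotyrosine detected with PY99 and HRP anti-mouse, o-phenylenediamine, A490. Inhibition % relative to control; two experiments.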

[5] = Selectivity ratio of IC50 for human NCI-H1299 cells to IC50 for human EBC1 cells; assay type: ADME, cell-based
Method in brief: (§3)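 Both IC50s in each ratio come from one proliferation assay. Cells were seeded and exposed the next day to a range of concentrations for 72 h, then read by SRB or MTT. IC50s were fitted by four-parameter concentration–response, with each concentration at least in triplicate and at least 2 experiments. BaF3/TPR-Met is murine pre-B BaF3 transfected with TPR-MET and puromycin-selected.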

[6] = target: ALK tyrosine kinase receptor (Homo sapiens) (UniProt Q9UM73); assay: Inhibition of recombinant ALK (unknown origin) using poly (Glu, Tyr) 4:1 as substrate at 1000 nM incubated for 60 mins by ELISA relative to control; method in brief: as §2
[7] = target: TPR/MET fusion protein (Mus musculus) (UniProt P16056+F6ZDS4); assay: Inhibition of TPR-MET in mouse BAF3 cells assessed as reduction in ERK phosphorylation at Tyrosine 204 at 10 nM after 1 hr by Western blot analysis; assay type: cell-based
Method in brief: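 BaF3 stably expressing TPR-MET (puromycin-selected), grown with IL-3-conditioned medium. Treated 1 h at 37 °C, lysed in SDS sample buffer. 10% SDS-PAGE and immunoblot for phospho-c-Met, phospho-ERK1/2, phospho-AKT and totals; ECL detection.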

[8] = Selectivity ratio of IC50 for human 786-0 cells to IC50 for human EBC1 cells; assay type: ADME, cell-based; method in brief: as §3
[9] = target: Hepatocyte growth factor receptor (Homo sapiens, UniProt P08581); assay: Inhibition of c-Met in HGF stimulated human U87MG cells assessed as reduction in AKT phosphorylation at Serine 473 at 10 nM after 1 hr by Western blot analysis; assay type: cell-based; conditions: U-87MG ATCC
Hepatocyte growth factor receptor, sequence (P08581 whole entry): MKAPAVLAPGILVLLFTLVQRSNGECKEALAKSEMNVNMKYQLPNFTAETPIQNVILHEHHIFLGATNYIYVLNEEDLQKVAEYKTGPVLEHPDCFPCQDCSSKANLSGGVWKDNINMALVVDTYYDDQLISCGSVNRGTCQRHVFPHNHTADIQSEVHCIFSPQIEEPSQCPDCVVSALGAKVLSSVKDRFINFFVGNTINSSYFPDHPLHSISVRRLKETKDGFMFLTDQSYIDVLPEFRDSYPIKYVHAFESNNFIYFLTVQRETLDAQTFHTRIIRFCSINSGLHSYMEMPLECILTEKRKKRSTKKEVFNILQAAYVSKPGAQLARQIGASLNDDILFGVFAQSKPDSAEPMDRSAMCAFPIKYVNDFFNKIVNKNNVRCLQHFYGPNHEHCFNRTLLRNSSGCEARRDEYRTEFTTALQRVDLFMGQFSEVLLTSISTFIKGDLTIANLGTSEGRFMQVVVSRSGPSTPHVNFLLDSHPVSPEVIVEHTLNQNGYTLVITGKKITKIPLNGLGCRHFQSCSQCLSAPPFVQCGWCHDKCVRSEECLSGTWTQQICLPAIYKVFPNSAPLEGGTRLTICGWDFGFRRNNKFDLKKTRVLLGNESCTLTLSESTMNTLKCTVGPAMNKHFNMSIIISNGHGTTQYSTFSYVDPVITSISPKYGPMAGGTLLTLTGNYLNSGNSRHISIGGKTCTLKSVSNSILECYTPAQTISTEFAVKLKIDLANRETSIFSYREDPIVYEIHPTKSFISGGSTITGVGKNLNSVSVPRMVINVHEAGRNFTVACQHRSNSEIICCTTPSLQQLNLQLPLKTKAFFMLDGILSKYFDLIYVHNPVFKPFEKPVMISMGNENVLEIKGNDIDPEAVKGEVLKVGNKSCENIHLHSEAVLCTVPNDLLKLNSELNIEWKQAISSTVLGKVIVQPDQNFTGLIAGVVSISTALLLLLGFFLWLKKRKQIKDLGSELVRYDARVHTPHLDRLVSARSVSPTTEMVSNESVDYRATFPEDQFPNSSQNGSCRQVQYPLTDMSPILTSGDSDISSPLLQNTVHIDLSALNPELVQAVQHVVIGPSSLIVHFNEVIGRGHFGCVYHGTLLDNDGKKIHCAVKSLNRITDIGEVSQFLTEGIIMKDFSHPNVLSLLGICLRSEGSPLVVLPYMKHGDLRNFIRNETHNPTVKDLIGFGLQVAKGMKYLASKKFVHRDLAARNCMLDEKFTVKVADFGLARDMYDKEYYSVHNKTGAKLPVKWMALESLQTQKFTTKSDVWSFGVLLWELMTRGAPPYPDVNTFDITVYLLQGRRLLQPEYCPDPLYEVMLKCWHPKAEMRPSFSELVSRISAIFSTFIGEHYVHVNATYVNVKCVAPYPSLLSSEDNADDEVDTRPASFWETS
Method in brief: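 U87MG cells serum-starved 24 h, treated 1 h at 37 °C, then stimulated with HGF 100 ng/mL for 15 min. Lysed in SDS buffer, run on 10% SDS-PAGE and immunoblotted for phospho-ERK1/2 and phospho-AKT; ECL detection.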

[10] = Selectivity ratio of IC50 for human SNU16 cells to IC50 for human MKN45 cells; assay type: ADME, cell-based; conditions: snu-16
[11] = Selectivity ratio of IC50 for human SMMC7721 cells to IC50 for human MKN45 cells; assay type: ADME, cell-based; conditions: smmc-7721
Method in brief: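 Each cell line was seeded in 96-well plates, then exposed the next day to a range of compound concentrations for 72 h. Growth was read by SRB or MTT assay, and IC50 was fitted by a four-parameter concentration-response curve. Each concentration was run at least in triplicate, in at least 2 experiments. BaF3/TPR-Met are murine pre-B BaF3 cells transfected with TPR-MET cDNA and selected in puromycin.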

[12] = Selectivity ratio of IC50 for human MDA-MB-231 cells to IC50 for human MKN45 cells; assay type: ADME, cell-based; conditions: mkn-45; method in brief: as §3
[13] = Selectivity ratio of IC50 for human Calu3 cells to IC50 for human EBC1 cells; assay type: ADME, cell-based; conditions: calu-3; method in brief: as §3
[14] = Antiproliferative activity against human SNU16 cells after 72 hrs by SRB or MTT assay; assay type: functional, cell-based; conditions: SNU-16, 72 h
Method in brief: (§4)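 Cells seeded, exposed next day to a range of concentrations for 72 h. Growth read by sulforhodamine B or MTT. IC50 from four-parameter concentration-response fit. Each concentration tested at least in triplicate, with at least 2 experiments.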

[15] = Cmax in Sprague-Dawley rat at 10 mg/kg, po administered as single dose; assay type: ADME, organism-based; set-up: dose 10 mg/kg, route oral; conditions: in vivo
Method in brief: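 Male Sprague Dawley rats (n=3), single dose. iv 2 mg/kg in 1% DMA/9% Cremophor/90% saline. po 10 mg/kg in 0.5% CMC-Na. Where iv was 10 mg/kg: 10% DMSO/10% Tween 80/80% (40% PEG40); po in that case in 10% DMSO/5% Tween 80/85% saline.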

[16] = Selectivity ratio of IC50 for human 786-0 cells to IC50 for human MKN45 cells; assay type: ADME, cell-based; conditions: mkn-45; method in brief: as §3
[17] = target: Receptor-type tyrosine-protein kinase FLT3 (Homo sapiens) (UniProt P36888); assay: Inhibition of recombinant FLT3 (unknown origin) using poly (Glu, Tyr) 4:1 as substrate at 1000 nM incubated for 60 mins by ELISA relative to control; method in brief: as §2
[18] = Selectivity ratio of IC50 for human AGS cells to IC50 for mouse BAF3 cells expressing TPR-MET; assay type: ADME, cell-based; method in brief: as §3
[19] = Selectivity ratio of IC50 for human U87MG cells to IC50 for human MKN45 cells; assay type: ADME, cell-based; conditions: u-87mg atcc
[20] = target: Tyrosine-protein kinase Mer (Homo sapiens) (UniProt Q12866); conditions: 1000 nM
Tyrosine-protein kinase Mer (Homo sapiens), sequence (Q12866 whole entry): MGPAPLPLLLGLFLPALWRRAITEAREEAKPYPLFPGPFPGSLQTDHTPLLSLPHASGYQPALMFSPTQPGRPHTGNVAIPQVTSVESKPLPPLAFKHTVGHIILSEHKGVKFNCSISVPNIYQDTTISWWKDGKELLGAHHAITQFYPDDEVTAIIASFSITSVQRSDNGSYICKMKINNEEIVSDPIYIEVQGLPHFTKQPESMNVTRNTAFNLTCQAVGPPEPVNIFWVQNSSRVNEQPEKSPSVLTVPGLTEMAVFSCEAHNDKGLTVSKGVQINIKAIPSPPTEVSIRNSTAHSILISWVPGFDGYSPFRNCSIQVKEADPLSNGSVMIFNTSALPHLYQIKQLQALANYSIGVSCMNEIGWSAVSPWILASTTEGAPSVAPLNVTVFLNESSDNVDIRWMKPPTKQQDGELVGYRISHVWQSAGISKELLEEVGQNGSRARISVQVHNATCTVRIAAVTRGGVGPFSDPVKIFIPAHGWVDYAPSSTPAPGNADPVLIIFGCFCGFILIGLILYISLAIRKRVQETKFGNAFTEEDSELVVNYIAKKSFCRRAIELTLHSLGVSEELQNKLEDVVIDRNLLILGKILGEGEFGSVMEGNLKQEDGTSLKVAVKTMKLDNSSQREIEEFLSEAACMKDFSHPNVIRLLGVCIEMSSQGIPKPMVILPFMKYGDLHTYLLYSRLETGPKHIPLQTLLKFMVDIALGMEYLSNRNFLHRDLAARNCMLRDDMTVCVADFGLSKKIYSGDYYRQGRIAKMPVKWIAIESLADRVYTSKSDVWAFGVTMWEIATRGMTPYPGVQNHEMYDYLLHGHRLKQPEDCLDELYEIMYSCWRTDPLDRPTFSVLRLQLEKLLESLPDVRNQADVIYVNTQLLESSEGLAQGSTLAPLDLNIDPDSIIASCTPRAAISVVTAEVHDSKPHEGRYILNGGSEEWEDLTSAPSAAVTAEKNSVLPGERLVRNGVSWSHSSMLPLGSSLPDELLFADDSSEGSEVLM

[21] = system: NCI-H1299; assay: Antiproliferative activity against human NCI-H1299 cells after 72 hrs by SRB or MTT assay; assay type: functional, cell-based; conditions: NCI-H1299, 72 h; method in brief: as §4
[22] = Antiproliferative activity against human Bel7404 cells after 72 hrs by SRB or MTT assay; assay type: functional, cell-based; conditions: BEL-7404, 72 h; method in brief: as §4
[23] = target: Platelet-derived growth factor receptor beta (Homo sapiens) (UniProt P09619); assay: Inhibition of recombinant PDGFRbeta (unknown origin) using poly (Glu, Tyr) 4:1 as substrate at 1000 nM incubated for 60 mins by ELISA relative to control; method in brief: as §2
Platelet-derived growth factor receptor beta (Homo sapiens), sequence (P09619 whole entry): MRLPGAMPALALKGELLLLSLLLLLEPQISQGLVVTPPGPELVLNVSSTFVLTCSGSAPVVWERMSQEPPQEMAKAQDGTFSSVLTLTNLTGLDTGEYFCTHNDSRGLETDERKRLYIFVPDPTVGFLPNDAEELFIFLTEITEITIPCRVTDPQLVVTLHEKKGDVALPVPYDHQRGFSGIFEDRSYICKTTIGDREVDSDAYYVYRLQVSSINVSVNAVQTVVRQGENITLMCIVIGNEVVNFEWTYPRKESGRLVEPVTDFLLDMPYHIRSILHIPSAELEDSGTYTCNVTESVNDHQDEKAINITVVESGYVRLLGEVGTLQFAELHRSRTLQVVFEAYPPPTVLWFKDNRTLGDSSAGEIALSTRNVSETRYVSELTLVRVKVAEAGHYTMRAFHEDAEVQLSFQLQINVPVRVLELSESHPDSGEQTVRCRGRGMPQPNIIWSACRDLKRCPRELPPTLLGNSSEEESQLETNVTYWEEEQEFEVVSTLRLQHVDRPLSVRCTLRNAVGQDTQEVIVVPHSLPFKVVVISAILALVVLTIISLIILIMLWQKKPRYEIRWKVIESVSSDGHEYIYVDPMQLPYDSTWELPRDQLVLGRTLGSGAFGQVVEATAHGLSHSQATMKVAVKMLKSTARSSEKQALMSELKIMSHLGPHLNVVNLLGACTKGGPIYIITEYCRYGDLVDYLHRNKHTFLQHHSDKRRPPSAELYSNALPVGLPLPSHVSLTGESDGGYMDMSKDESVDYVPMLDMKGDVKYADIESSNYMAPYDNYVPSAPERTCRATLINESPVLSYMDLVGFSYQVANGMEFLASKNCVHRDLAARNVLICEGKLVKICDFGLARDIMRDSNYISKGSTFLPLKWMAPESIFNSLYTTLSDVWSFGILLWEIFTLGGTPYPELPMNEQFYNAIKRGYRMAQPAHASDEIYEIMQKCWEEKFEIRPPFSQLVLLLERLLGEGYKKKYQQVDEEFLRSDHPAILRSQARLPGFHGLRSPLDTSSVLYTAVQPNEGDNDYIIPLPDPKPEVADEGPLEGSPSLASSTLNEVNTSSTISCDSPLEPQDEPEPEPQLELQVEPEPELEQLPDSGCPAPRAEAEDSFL

[24] = target: Platelet-derived growth factor receptor alpha (Homo sapiens) (UniProt P16234); assay: Inhibition of recombinant PDGFRalpha (unknown origin) using poly (Glu, Tyr) 4:1 as substrate at 1000 nM incubated for 60 mins by ELISA relative to control; method in brief: as §2
Platelet-derived growth factor receptor alpha (Homo sapiens), sequence (P16234 whole entry): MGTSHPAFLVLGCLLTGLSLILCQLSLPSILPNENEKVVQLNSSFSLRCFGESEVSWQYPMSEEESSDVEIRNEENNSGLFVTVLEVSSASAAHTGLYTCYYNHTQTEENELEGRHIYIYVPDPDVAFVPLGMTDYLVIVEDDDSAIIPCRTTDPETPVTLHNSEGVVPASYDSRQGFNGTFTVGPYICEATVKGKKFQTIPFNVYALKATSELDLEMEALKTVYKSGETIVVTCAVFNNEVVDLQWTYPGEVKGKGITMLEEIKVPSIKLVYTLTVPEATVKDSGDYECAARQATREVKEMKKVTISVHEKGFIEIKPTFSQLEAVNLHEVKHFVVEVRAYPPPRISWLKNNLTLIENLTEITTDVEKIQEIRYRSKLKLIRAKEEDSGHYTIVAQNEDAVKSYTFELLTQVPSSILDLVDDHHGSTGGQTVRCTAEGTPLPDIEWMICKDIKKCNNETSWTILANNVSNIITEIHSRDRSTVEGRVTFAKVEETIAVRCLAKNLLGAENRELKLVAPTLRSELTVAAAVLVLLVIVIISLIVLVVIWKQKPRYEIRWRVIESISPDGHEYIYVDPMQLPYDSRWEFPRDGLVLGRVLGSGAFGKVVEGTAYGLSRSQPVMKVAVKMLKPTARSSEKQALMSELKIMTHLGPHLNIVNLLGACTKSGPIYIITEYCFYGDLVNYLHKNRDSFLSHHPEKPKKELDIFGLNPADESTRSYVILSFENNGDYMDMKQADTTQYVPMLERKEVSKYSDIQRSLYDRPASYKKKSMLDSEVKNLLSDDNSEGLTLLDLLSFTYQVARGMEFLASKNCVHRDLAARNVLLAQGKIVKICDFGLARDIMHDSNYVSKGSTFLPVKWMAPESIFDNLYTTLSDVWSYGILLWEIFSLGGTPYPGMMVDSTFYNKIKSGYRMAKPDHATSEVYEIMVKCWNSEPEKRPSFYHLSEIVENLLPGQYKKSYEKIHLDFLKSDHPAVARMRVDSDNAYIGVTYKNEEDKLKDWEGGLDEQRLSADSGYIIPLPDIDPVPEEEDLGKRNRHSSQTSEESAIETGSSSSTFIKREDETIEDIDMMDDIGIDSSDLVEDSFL

- inhibition [4]: 13.7%
- inhibition [6]: 2.1%
- inhibition [7]: Active
- inhibition [9]: Active
- Cmax [15]: 869 ng/mL
- inhibition [17]: 12.3%
- inhibition [20]: 13.5%
- pIC50 [21]: < 5.00
- inhibition [23]: 19.6%
- inhibition [24]: 31.4%
Compound: Fc1ccc(-c2cnc3nnc(C(F)(F)c4ccc5ncccc5c4)n3n2)cc1
- Ratio IC50 [1]: 10000
- TGI [2]: Dose-dependent effect
- inhibition in vivo at 12.5 mg/kg [3]: 80.1%
- Ratio IC50 [5]: 10000
- Ratio IC50 [8]: 10000
- Ratio IC50 [10]: 10000
- Ratio IC50 [11]: 10000
- Ratio IC50 [12]: > 10000
- Ratio IC50 [13]: > 10000
- pIC50 [14]: < 5.00
- Ratio IC50 [16]: 10000
- Ratio IC50 [18]: 10000
- Ratio IC50 [19]: 10000
- pIC50 [22]: < 5.00
